Here are results for 25 molecules from ChEMBL document CHEMBL1155300, “Substituted 3-(4-(1,3,5-triazin-2-yl)-phenyl)-2-aminopropanoic acids as novel tryptophan hydroxylase inhibitors” (Bioorg Med Chem Lett, 2009).

For data set [1], the system named is RBL-2H3. Nature of the data set: Inhibition of serotonin biosynthesis in rat RBL2H3 cells after 3 days. The data set is classed as functional, cell-based. To be noted: RBL-2H3, 72 h. A digest of the protocol: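 Serotonin biosynthesis was measured in rat mastocytoma RBL-2H3 cells. EC50 was taken from inhibition of that biosynthesis.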
The target of data set [2] is T1, Tryptophan 5-hydroxylase 1 (Homo sapiens, UniProt P17752).
T1 sequence (P17752 whole entry): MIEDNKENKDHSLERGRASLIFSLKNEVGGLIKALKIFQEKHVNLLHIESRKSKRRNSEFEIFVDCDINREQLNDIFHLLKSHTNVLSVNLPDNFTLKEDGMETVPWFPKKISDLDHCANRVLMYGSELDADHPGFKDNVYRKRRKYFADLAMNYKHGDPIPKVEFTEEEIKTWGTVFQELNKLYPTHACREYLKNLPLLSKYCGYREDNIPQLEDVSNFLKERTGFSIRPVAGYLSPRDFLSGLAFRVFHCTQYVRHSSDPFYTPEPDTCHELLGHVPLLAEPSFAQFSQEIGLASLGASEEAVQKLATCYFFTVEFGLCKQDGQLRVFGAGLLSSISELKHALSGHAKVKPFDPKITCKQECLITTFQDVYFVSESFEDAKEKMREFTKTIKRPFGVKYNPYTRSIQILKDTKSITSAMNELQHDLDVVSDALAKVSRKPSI
Briefly: Inhibition of human recombinant TPH1 by continuous fluorescence assay. A digest of the protocol: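 Purified recombinant human TPH1 was tested in a continuous fluorescence assay. IC50 was taken from inhibition of enzyme activity.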

Data set [3] relates to Mus musculus. Nature of the data set: Reduction of serotonin level in mouse blood at 100 mg/kg, po bid for 5 days. The class given is functional. Also noted: scale not given: the % may be the effect or the level left. In outline:
(§1)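 Mice were dosed at 100 mg/kg twice daily (200 mg/kg/day) for five days, by intraperitoneal injection or oral gavage. 5-HT levels were then measured in blood and intestine (duodenum) and reported as percent decrease.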

Data set [4] concerns Mus musculus. Briefly: Reduction of serotonin level in mouse blood at 100 mg/kg, ip bid for 8 days. The data set is classed as functional. On the set-up: scale not given: the % may be the effect or the level left. Conditions: route intraperitoneal.
The subject of data set [5] is Mus musculus. Nature of the data set: AUC in C57 albino mouse at 10 mg/kg, po. The class given is ADME, organism-based, Plasma. On the set-up: dose 10 mg/kg, route oral. Conditions: in vivo. A digest of the protocol: (§2)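 Male C57-albino mice were used in two groups. One group received a single 1 mg/kg intravenous injection and the other a 10 mg/kg oral gavage dose. Plasma levels gave clearance and Vss (iv), and Cmax, AUC and oral bioavailability (po).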

Data set [6] deals with Mus musculus. Nature of the data set: Reduction of serotonin level in mouse duodenum at 100 mg/kg, ip bid for 8 days. The data set is classed as functional. Conditions: route intraperitoneal. On the set-up: scale not given: the % may be the effect or the level left.
Data set [7] in a line: Volume of distribution at steady state in C57 albino mouse at 1 mg/kg, iv. The class given is ADME, organism-based. Conditions: in vivo, read-out: Vdss. On the set-up: dose 1 mg/kg, route intravenous. In outline: as §2
Data set [8] in a line: Oral bioavailability in C57 albino mouse at 10 mg/kg. To be noted: in vivo. The class given is ADME, organism-based. In outline:
as §2

Data set [9] can be described thus: Cmax in C57 albino mouse at 10 mg/kg, po. To be noted: in vivo. Also noted: dose 10 mg/kg, route oral. The class given is ADME, organism-based. A digest of the protocol:
as §2

In data set [10] the test system is Mus musculus. Nature of the data set: Reduction of serotonin level in mouse duodenum at 100 mg/kg, po bid for 5 days. The data set is classed as functional. On the set-up: scale not given: the % may be the effect or the level left. In outline: as §1
Data set [11] deals with Mus musculus. Nature of the data set: Reduction of serotonin level in mouse duodenum at 100 mg/kg, ip bid for 5 days. The data set is classed as functional. Also noted: scale not given: the % may be the effect or the level left. Conditions: route intraperitoneal. A digest of the protocol: as §1
A short description of data set [12]: Plasma clearance in C57 albino mouse at 1 mg/kg, iv. The data set is classed as ADME, organism-based. Also noted: dose 1 mg/kg, route intravenous. In outline:
as §2

For data set [13], the species on record is Mus musculus. Briefly: Reduction of serotonin level in mouse brain. The data set is classed as functional, organism-based.
Data set [14] relates to Mus musculus. Briefly: Reduction of serotonin level in mouse blood at 100 mg/kg, ip bid for 5 days. The data set is classed as functional. On the set-up: scale not given: the % may be the effect or the level left. To be noted: route intraperitoneal. A digest of the protocol:
as §1

The source made the active and inactive calls. No cut-off for these calls is given here.

As for `Nc1nc(NC(c2ccc3ccccc3c2)C(F)(F)F)nc(-c2ccc(C[C@H](N)C(=O)O)cc2)n1` (stereo not given in full), in data set [1], the EC50 came out at 6300 nM. Further, the half-inhibitory concentration (IC50) in [2] is 330 nM.
The molecule `CC(Nc1nc(N)nc(-c2ccc(C[C@H](N)C(=O)O)cc2)n1)c1ccc(-c2ccccc2)cc1` (stereo not given in full) yielded an EC50 in data set [1] of 2500 nM. Further, the IC50 in [2] came out at 24 nM.
`Nc1nc(OC(c2ccc3ccccc3c2)C(F)(F)F)nc(-c2ccc(C[C@H](N)C(=O)O)cc2)n1` (stereo not given in full) yielded an EC50 in data set [1] of 9600 nM. In addition, the half-inhibitory concentration (IC50) in [2] came to 320 nM.
As for `Nc1nc(NCc2ccccc2)nc(-c2ccc(C[C@H](N)C(=O)O)cc2)n1`, the EC50 in [1] is over 11000 nM. For the same molecule, in data set [2], the IC50 turned out to be 500 nM.
Taken in the same sequence, the figures for `Nc1nc(NCC2CCCCC2)nc(-c2ccc(C[C@H](N)C(=O)O)cc2)n1` were over 11000 nM and 120 nM.
In data set [1], `C[C@H](Nc1nc(N)nc(-c2ccc(C[C@H](N)C(=O)O)cc2)n1)c1ccc2ccccc2c1` yielded an EC50 of 2800 nM. In addition, the IC50 in data set [2] stood at 44 nM.
On the same counts, the results for `CNc1nc(N[C@H](C)c2ccc3ccccc3c2)nc(-c2ccc(C[C@H](N)C(=O)O)cc2)n1` are 10200 nM and 610 nM.
In data set [1], `CC(Nc1nc(N)nc(-c2ccc(C[C@H](N)C(=O)O)cc2)n1)C12CC3CC(CC(C3)C1)C2` (stereo not given in full) displayed a concentration for a half-maximal effect (EC50) of 820 nM. Also, the half-maximal inhibitory concentration (IC50) in [2] was 19 nM.
For `Nc1nc(NCc2cccc(-c3ccccc3)c2)nc(-c2ccc(C[C@H](N)C(=O)O)cc2)n1`, the response in data set [1] was half-maximal at 1400 nM (EC50). Further, the IC50 in data set [2] came to 38 nM.
`Cc1ccc(CNc2nc(N)nc(-c3ccc(C[C@H](N)C(=O)O)cc3)n2)cc1C` had an EC50 in data set [1] of over 11000 nM. Further, in [2], the IC50 was determined as 100 nM.
Molecule `CCC(Nc1nc(N)nc(-c2ccc(C[C@H](N)C(=O)O)cc2)n1)c1ccc2ccccc2c1` (stereo not given in full) returned an EC50 in [1] of 2300 nM. Moreover, the IC50 in data set [2] was determined as 150 nM.
`C[C@H](c1ccc2ccccc2c1)N(C)c1nc(N)nc(-c2ccc(C[C@H](N)C(=O)O)cc2)n1` had an EC50 in data set [1] of 480 nM. Besides, the IC50 in [2] was 50 nM.
On to `C[C@@H](Nc1nc(N)nc(-c2ccc(C[C@H](N)C(=O)O)cc2)n1)c1ccc2ccccc2c1`, for which the Activity in data set [3] came out at 17%; in data set [4], 50%; in data set [6], 57%; in [10], 38%; in [11], 37%; in data set [14], 26%. Also, the area under the curve (AUC) in data set [5] is 1.6 µM·h. Besides, in data set [7], the Vd is 0.5 L/kg. In [8], this molecule returned a bioavailability of 5%. In data set [1], this molecule gave an EC50 of 300 nM. The molecule also had a Cmax in data set [9] of 500 nM. For the same molecule, the clearance in [12] was 8.33 mL/min/kg. The outcome in [13] was inactive.
The molecule `Nc1nc(NCc2ccccc2-c2ccccc2)nc(-c2ccc(C[C@H](N)C(=O)O)cc2)n1` registered an EC50 in data set [1] of 2200 nM. Also, the IC50 in [2] amounted to 7 nM.
On the same counts, the results for `CC(C)(Nc1nc(N)nc(-c2ccc(C[C@H](N)C(=O)O)cc2)n1)c1ccc2ccccc2c1` are 1700 nM and 55 nM.
With `N[C@@H](Cc1ccc(-c2nc(NCc3ccc4ccccc4c3)nc(N3CCOCC3)n2)cc1)C(=O)O`, in [1], the EC50 is over 40000 nM. The IC50 in data set [2] amounted to 15600 nM.
In turn, `Nc1nc(NCc2ccc3ccccc3c2)nc(-c2ccc(C[C@H](N)C(=O)O)cc2)n1` registered an EC50 in data set [1] of 2100 nM.
In [1], `Nc1nc(NCc2ccc(-c3ccc(C(F)(F)F)cc3)cc2)nc(-c2ccc(C[C@H](N)C(=O)O)cc2)n1` showed a half-maximal effective concentration (EC50) of 4100 nM. For the same molecule, the IC50 in data set [2] amounted to 160 nM.
In data set [1], `Nc1nc(NCc2ccc(Oc3ccccc3)cc2)nc(-c2ccc(C[C@H](N)C(=O)O)cc2)n1` registered an EC50 of 3400 nM. For the same molecule, in [2], the IC50 was 150 nM.
Take `Nc1nc(NCc2ccc(-c3ccccc3)cc2)nc(-c2ccc(C[C@H](N)C(=O)O)cc2)n1`: the 50% effective concentration (EC50) in data set [1] amounted to 1800 nM. Further, in [2], the IC50 stood at 60 nM.
`CC(C)C(Nc1nc(N)nc(-c2ccc(C[C@H](N)C(=O)O)cc2)n1)c1ccc2ccccc2c1` (stereo not given in full) yielded an EC50 in data set [1] of 5700 nM. For the same molecule, the IC50 in [2] came out at 250 nM.
Regarding `CC(C)CC(Nc1nc(N)nc(-c2ccc(C[C@H](N)C(=O)O)cc2)n1)c1ccc2ccccc2c1` (stereo not given in full), in data set [1], the EC50 was over 11000 nM. Further, the IC50 in [2] stood at 120 nM.
Taken in the same sequence, the figures for `Nc1nc(NCc2ccc(C(F)(F)F)cc2)nc(-c2ccc(C[C@H](N)C(=O)O)cc2)n1` were 36000 nM and 120 nM.
Turning to `CC(Nc1ncnc(-c2ccc(C[C@H](N)C(=O)O)cc2)n1)c1ccc2ccccc2c1` (stereo not given in full), the EC50 in data set [1] turned out to be 16200 nM. For the same molecule, the 50% inhibitory concentration (IC50) in [2] stood at 190 nM.
On the same counts, the results for `Cc1ccc(-c2ccc(CNc3nc(N)nc(-c4ccc(C[C@H](N)C(=O)O)cc4)n3)cc2)cc1` are 2300 nM and 14 nM.

Usually EC50 stands for the concentration that produces a half-maximal response. A word on the IC50: it is the point on the concentration scale where inhibition reaches its midpoint. A word on the AUC: it is concentration integrated over time. By bioavailability is commonly meant the share of a dose that reaches the circulation, judged against a reference dose that is usually intravenous. As a reminder, the Cmax is the maximum level reached in the sampled fluid or tissue. By clearance is commonly meant the volume of plasma or blood freed of the substance per unit of time.
